Columns and labels:
Actinomyces naeslundii [1] = test: Antimicrobial activity against Actinomyces naeslundii after 48 hrs by agar dilution method; type: functional
Procedure, shortened: (§1)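 MICs on clinical anaerobe isolates by the CLSI agar dilution method. Inoculum of 10^5 CFU applied with a Steers replicator. Plates incubated 48 h at 37°C in an anaerobic chamber.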

Bacteroides fragilis [2] = test: Antimicrobial activity against Bacteroides fragilis after 48 hrs by agar dilution method; type: functional; procedure, shortened: as §1
Prevotella intermedia [3] = test: Antimicrobial activity against Prevotella intermedia assessed as percent susceptible isolates after 48 hrs by agar dilution method; type: functional
Procedure, shortened: (§2)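 CLSI agar dilution (M11-A7); inoculum 10^5 CFU applied by replicator; plates incubated anaerobically 48 h at 37°C. For piperacillin-tazobactam, tazobactam held constant at 4 μg/ml.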

Schaalia meyeri [4] = test: Antimicrobial activity against Actinomyces meyeri assessed as percent resistant isolates after 48 hrs by agar dilution method; type: functional
Procedure, shortened: (§3)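 CLSI agar dilution on recent Korean clinical anaerobe isolates. Inoculum 10^5 CFU per spot by replicator. Plates incubated in an anaerobic chamber at 37°C for 48 h. For piperacillin plus tazobactam, tazobactam was held constant at 4 μg/ml. Resistance and susceptibility rates derived from MICs.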

Actinomyces israelii [5] = test: Antimicrobial activity against Actinomyces israelii after 48 hrs by agar dilution method; type: functional; procedure, shortened: as §1
[6] = system: Peptostreptococcus anaerobius; test: Antimicrobial activity against Peptostreptococcus anaerobius assessed as percent susceptible isolates after 48 hrs by agar dilution method; type: functional; procedure, shortened: as §3
Actinomyces naeslundii [7] = test: Antimicrobial activity against Actinomyces naeslundii assessed as percent resistant isolates after 48 hrs by agar dilution method; type: functional; procedure, shortened: as §3
Finegoldia magna [8] = test: Antimicrobial activity against Finegoldia magna after 48 hrs by agar dilution method; type: functional; procedure, shortened: as §2
Hoylesella oralis [9] = test: Antimicrobial activity against Prevotella oralis assessed as percent susceptible isolates after 48 hrs by agar dilution method; type: functional
Procedure, shortened: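 CLSI agar dilution MIC testing of clinical isolates. 10^5 CFU spotted by replicator, plates incubated 48 h at 37°C in an anaerobic chamber. Susceptibility rates derived from the MICs.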

Bacteroides ovatus [10] = test: Antimicrobial activity against Bacteroides ovatus assessed as percent resistant isolates after 48 hrs by agar dilution method; type: functional; procedure, shortened: as §3
[11] = system: Bacteroides thetaiotaomicron; test: Antimicrobial activity against Bacteroides thetaiotaomicron assessed as percent resistant isolates after 48 hrs by agar dilution method; type: functional; procedure, shortened: as §3
Hoylesella oralis [12] = test: Antimicrobial activity against Prevotella oralis after 48 hrs by agar dilution method; type: functional; procedure, shortened: as §2
Clostridioides difficile [13] = test: Antimicrobial activity against Clostridium difficile assessed as percent resistant isolates after 48 hrs by agar dilution method; type: functional
Fusobacterium nucleatum = test: Antimicrobial activity against Fusobacterium nucleatum after 48 hrs by agar dilution method; type: functional; procedure, shortened: as §2
Prevotella buccae [14] = test: Antimicrobial activity against Prevotella buccae assessed as percent susceptible isolates after 48 hrs by agar dilution method; type: functional, Segatella buccae; procedure, shortened: as §2
Prevotella buccae [15] = test: Antimicrobial activity against Prevotella buccae assessed as percent resistant isolates after 48 hrs by agar dilution method; type: functional, Segatella buccae; procedure, shortened: as §3
Eubacterium sp. [16] = test: Antimicrobial activity against Eubacterium sp. after 48 hrs by agar dilution method; type: functional; procedure, shortened: as §2
Actinomyces israelii [17] = test: Antimicrobial activity against Actinomyces israelii assessed as percent resistant isolates after 48 hrs by agar dilution method; type: functional; procedure, shortened: as §3
[18] = system: Bifidobacterium adolescentis; test: Antimicrobial activity against Bifidobacterium adolescentis after 48 hrs by agar dilution method; type: functional; procedure, shortened: as §1
Clostridium perfringens [19] = test: Antimicrobial activity against Clostridium perfringens assessed as percent susceptible isolates after 48 hrs by agar dilution method; type: functional
Clostridium perfringens [20] = test: Antimicrobial activity against Clostridium perfringens after 48 hrs by agar dilution method; type: functional
[21] = system: Parabacteroides distasonis; test: Antimicrobial activity against Bacteroides distasonis after 48 hrs by agar dilution method; type: functional; procedure, shortened: as §1
Fusobacterium varium = test: Antimicrobial activity against Fusobacterium varium after 48 hrs by agar dilution method; type: functional; procedure, shortened: as §2
Prevotella bivia [22] = test: Antimicrobial activity against Prevotella bivia after 48 hrs by agar dilution method; type: functional; procedure, shortened: as §2
Clostridioides difficile [23] = test: Antimicrobial activity against Clostridium difficile assessed as percent susceptible isolates after 48 hrs by agar dilution method; type: functional
Phocaeicola vulgatus [24] = test: Antimicrobial activity against Bacteroides vulgatus assessed as percent resistant isolates after 48 hrs by agar dilution method; type: functional; procedure, shortened: as §3
Prevotella intermedia [25] = test: Antimicrobial activity against Prevotella intermedia assessed as percent resistant isolates after 48 hrs by agar dilution method; type: functional; procedure, shortened: as §3
Finegoldia magna [26] = test: Antimicrobial activity against Finegoldia magna assessed as percent susceptible isolates after 48 hrs by agar dilution method; type: functional; procedure, shortened: as §2
Bacteroides fragilis [27] = test: Antimicrobial activity against Bacteroides fragilis assessed as percent resistant isolates after 48 hrs by agar dilution method; type: functional; procedure, shortened: as §3
Clostridioides difficile [28] = test: Antimicrobial activity against Clostridium difficile after 48 hrs by agar dilution method; type: functional
Prevotella bivia [29] = test: Antimicrobial activity against Prevotella bivia assessed as percent resistant isolates after 48 hrs by agar dilution method; type: functional; procedure, shortened: as §3
[30] = system: Bacteroides thetaiotaomicron; test: Antimicrobial activity against Bacteroides thetaiotaomicron assessed as percent susceptible isolates after 48 hrs by agar dilution method; type: functional
[31] = system: Bifidobacterium adolescentis; test: Antimicrobial activity against Bifidobacterium adolescentis assessed as percent resistant isolates after 48 hrs by agar dilution method; type: functional; procedure, shortened: as §3
Eubacterium sp. [32] = test: Antimicrobial activity against Eubacterium sp. assessed as percent resistant isolates after 48 hrs by agar dilution method; type: functional; procedure, shortened: as §3
Schaalia meyeri [33] = test: Antimicrobial activity against Actinomyces meyeri after 48 hrs by agar dilution method; type: functional; procedure, shortened: as §1
Eggerthella lenta = test: Antimicrobial activity against Eubacterium lentum assessed as percent resistant isolates after 48 hrs by agar dilution method; type: functional; procedure, shortened: as §3
Actinomyces israelii [34] = test: Antimicrobial activity against Actinomyces israelii assessed as percent susceptible isolates after 48 hrs by agar dilution method; type: functional
Bacteroides caccae = test: Antimicrobial activity against Bacteroides caccae assessed as percent resistant isolates after 48 hrs by agar dilution method; type: functional; procedure, shortened: as §3
[35] = system: Peptostreptococcus anaerobius; test: Antimicrobial activity against Peptostreptococcus anaerobius after 48 hrs by agar dilution method; type: functional; procedure, shortened: as §2
[36] = system: Parabacteroides distasonis; test: Antimicrobial activity against Bacteroides distasonis assessed as percent susceptible isolates after 48 hrs by agar dilution method; type: functional
Eubacterium sp. [37] = test: Antimicrobial activity against Eubacterium sp. assessed as percent susceptible isolates after 48 hrs by agar dilution method; type: functional; procedure, shortened: as §2
Bacteroides ovatus [38] = test: Antimicrobial activity against Bacteroides ovatus after 48 hrs by agar dilution method; type: functional; procedure, shortened: as §1
Finegoldia magna [39] = test: Antimicrobial activity against Finegoldia magna assessed as percent resistant isolates after 48 hrs by agar dilution method; type: functional; procedure, shortened: as §3
Parvimonas micra = test: Antimicrobial activity against Peptostreptococcus micros assessed as percent susceptible isolates after 48 hrs by agar dilution method; type: functional; procedure, shortened: as §3
Phocaeicola vulgatus [40] = test: Antimicrobial activity against Bacteroides vulgatus assessed as percent susceptible isolates after 48 hrs by agar dilution method; type: functional
Anaerococcus prevotii = test: Antimicrobial activity against Anaerococcus prevotii assessed as percent resistant isolates after 48 hrs by agar dilution method; type: functional; procedure, shortened: as §3
Schaalia odontolytica = test: Antimicrobial activity against Actinomyces odontolyticus after 48 hrs by agar dilution method; type: functional; procedure, shortened: as §1
[41] = system: Bacteroides thetaiotaomicron; test: Antimicrobial activity against Bacteroides thetaiotaomicron after 48 hrs by agar dilution method; type: functional; procedure, shortened: as §1

O=C(N[C@H](CO)[C@H](O)c1ccc([N+](=O)[O-])cc1)C(Cl)Cl [CHLORAMPHENICOL]
92%: Activity (Actinomyces israelii [34]) | Activity (Eubacterium sp. [37])
83%: Activity (Clostridioides difficile [23])
0%: Activity (Schaalia meyeri [4]) | Activity (Actinomyces naeslundii [7]) | Activity (Bacteroides ovatus [10]) | Activity [11] | Activity (Clostridioides difficile [13]) | Activity (Prevotella buccae [15]) | Activity (Actinomyces israelii [17]) | Activity (Phocaeicola vulgatus [24]) | Activity (Prevotella intermedia [25]) | Activity (Bacteroides fragilis [27]) | Activity (Prevotella bivia [29]) | Activity [31] | Activity (Eubacterium sp. [32]) | Activity (Eggerthella lenta) | Activity (Bacteroides caccae) | Activity (Finegoldia magna [39]) | Activity (Parvimonas micra) | Activity (Anaerococcus prevotii)
0.13 µg/mL: MIC (Fusobacterium nucleatum) | MIC (Fusobacterium varium)
98%: Activity [30] | Activity [36] | Activity (Phocaeicola vulgatus [40])
16 µg/mL: MIC90 (Clostridioides difficile [28])
2 µg/mL: MIC90 (Actinomyces naeslundii [1]) | MIC90 (Actinomyces israelii [5]) | MIC90 (Eubacterium sp. [16]) | MIC90 [18] | MIC90 (Schaalia meyeri [33]) | MIC50 [35] | MIC90 [35] | MIC90 (Schaalia odontolytica)
100%: Activity (Prevotella intermedia [3]) | Activity [6] | Activity (Hoylesella oralis [9]) | Activity (Prevotella buccae [14]) | Activity (Clostridium perfringens [19]) | Activity (Finegoldia magna [26])
1 µg/mL: MIC (Actinomyces naeslundii [1]) | MIC50 (Actinomyces naeslundii [1]) | MIC (Actinomyces israelii [5]) | MIC50 (Actinomyces israelii [5]) | MIC (Eubacterium sp. [16]) | MIC50 (Eubacterium sp. [16]) | MIC [18] | MIC50 [18] | MIC (Schaalia meyeri [33]) | MIC50 (Schaalia meyeri [33]) | MIC (Schaalia odontolytica) | MIC50 (Schaalia odontolytica)
4 µg/mL: MIC50 (Bacteroides fragilis [2]) | MIC90 (Bacteroides fragilis [2]) | MIC50 (Finegoldia magna [8]) | MIC90 (Finegoldia magna [8]) | MIC50 (Hoylesella oralis [12]) | MIC50 (Clostridium perfringens [20]) | MIC90 (Clostridium perfringens [20]) | MIC [21] | MIC50 [21] | MIC50 (Prevotella bivia [22]) | MIC50 (Clostridioides difficile [28]) | MIC (Bacteroides ovatus [38]) | MIC50 (Bacteroides ovatus [38]) | MIC [41] | MIC50 [41]
8 µg/mL: MIC90 (Hoylesella oralis [12]) | MIC90 [21] | MIC90 (Prevotella bivia [22]) | MIC90 (Bacteroides ovatus [38]) | MIC90 [41]

Source: ChEMBL document CHEMBL1671716, “Antimicrobial susceptibility patterns for recent clinical isolates of anaerobic bacteria in South Korea” (2010)
